This passage reports inhibition and IC50 results from ChEMBL document CHEMBL1811756, “Discovery of novel c-Met kinase inhibitors bearing a thieno[2,3-d]pyrimidine or furo[2,3-d]pyrimidine scaffold” (Bioorg Med Chem, 2011).

The inhibition is the drop in the measured response relative to a control, in per cent. Usually pIC50 stands for −log10 of the IC50, conventionally taken in molar units. Low readings indicate a high IC50, high ones a low IC50.

pIC50: −log10 of the molar value. Some results are limits rather than exact numbers.

Assay [1] deals with BaF3. The experiment in a line: Antiproliferative activity against […] BAF3 cells expressing TPR-Met assessed as inhibition of cell growth at 0.1 uM. The format is functional. The following applies: Mus musculus. A digest of the protocol: (§1)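 BaF3 cells stably expressing TPR-Met were seeded in 96-well plates. Next day they were exposed to compound at 10, 1 or 0.1 µM for 72 h. Growth was read by MTT at A570. Inhibition (%) = [1 − (A570/A570 control)] × 100.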

The subject of assay [2] is BaF3. Put plainly: Antiproliferative activity against […] BAF3 cells expressing TPR-Met assessed as inhibition of cell growth at 10 uM. Type of assay: functional. Conditions: Mus musculus. A digest of the protocol: as §1
The target in assay [3] is T1, Hepatocyte growth factor receptor (Homo sapiens, UniProt P08581). The experiment in a line: Inhibition of c-Met after 60 mins by ELISA. Put shortly:
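ELISA on plates pre-coated with Poly(Glu,Tyr) 4:1 at 20 µg/mL. Detection used anti-phosphotyrosine PY99, then HRP anti-mouse IgG and o-phenylenediamine/H₂O₂, read at 490 nm. IC50 was calculated by the Logit method from ≥3 independent tests at six concentrations each.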
(In an ELISA, binding on a coated surface is turned into a signal by an enzyme label.)

For assay [4], the target named is T1, Hepatocyte growth factor receptor. Put plainly: Inhibition of c-Met at 10 uM after 60 mins by ELISA. Put shortly: (§2)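 c-Met tyrosine kinase ELISA with Poly(Glu,Tyr) 4:1 substrate and 10 µM ATP in HEPES pH 7.4 buffer with Mg²⁺/Mn²⁺, run 60 min at 37 °C. Phosphotyrosine was detected with PY99 and an HRP secondary antibody, read at 490 nm. Percent inhibition was measured at a single compound concentration.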

The test system of assay [5] is BaF3. The experiment in a line: Antiproliferative activity against […] BAF3 cells expressing TPR-Met assessed as inhibition of cell growth at 1 uM. The format is functional. The following applies: Mus musculus. A digest of the protocol: as §1
In assay [6] the target is T1, Hepatocyte growth factor receptor. Put plainly: Inhibition of c-Met at 1 uM after 60 mins by ELISA. Put shortly:
as §2

T1 sequence (P08581 whole entry): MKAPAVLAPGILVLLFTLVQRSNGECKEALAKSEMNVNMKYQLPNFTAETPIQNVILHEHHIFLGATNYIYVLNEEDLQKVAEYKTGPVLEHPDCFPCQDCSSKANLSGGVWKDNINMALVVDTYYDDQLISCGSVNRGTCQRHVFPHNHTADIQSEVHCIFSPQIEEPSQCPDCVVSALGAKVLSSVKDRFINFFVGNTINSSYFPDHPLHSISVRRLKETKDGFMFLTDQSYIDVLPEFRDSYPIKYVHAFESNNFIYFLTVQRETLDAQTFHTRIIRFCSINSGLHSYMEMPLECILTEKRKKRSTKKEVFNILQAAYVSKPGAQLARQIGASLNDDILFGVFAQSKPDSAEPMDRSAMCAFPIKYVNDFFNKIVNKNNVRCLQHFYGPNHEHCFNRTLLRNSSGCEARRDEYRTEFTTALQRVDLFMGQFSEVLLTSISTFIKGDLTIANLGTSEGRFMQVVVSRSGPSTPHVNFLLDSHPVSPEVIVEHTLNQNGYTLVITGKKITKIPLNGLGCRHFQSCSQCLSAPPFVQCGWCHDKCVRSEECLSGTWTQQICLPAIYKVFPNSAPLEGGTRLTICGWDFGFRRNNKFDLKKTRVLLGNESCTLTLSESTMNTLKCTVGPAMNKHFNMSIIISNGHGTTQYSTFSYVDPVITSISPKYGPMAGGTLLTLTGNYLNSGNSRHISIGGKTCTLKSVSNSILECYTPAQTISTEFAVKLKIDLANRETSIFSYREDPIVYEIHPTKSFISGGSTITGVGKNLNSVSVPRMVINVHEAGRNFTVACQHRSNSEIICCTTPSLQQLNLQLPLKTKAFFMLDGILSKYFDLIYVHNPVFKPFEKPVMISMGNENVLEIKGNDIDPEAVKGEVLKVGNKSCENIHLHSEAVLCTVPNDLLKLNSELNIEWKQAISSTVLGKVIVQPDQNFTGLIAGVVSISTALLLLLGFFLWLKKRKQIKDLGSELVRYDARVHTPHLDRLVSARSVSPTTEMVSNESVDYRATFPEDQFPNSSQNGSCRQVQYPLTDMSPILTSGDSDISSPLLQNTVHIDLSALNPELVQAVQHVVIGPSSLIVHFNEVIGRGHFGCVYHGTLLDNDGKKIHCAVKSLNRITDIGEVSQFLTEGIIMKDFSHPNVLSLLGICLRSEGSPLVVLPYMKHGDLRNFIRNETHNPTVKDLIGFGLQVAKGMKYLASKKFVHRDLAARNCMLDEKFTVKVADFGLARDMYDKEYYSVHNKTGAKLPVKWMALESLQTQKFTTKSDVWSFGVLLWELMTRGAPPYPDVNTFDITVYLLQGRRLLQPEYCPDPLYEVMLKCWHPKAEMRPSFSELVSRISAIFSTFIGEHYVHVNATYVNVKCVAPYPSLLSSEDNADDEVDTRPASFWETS

Turning to `O=C(Nc1ccc(Oc2ncnc3occ(-c4ccc(F)cc4)c23)c(F)c1)c1cccn(-c2ccc(F)cc2)c1=O`, in the assay with BaF3 [1], the inhibition at 0.1 µM was -4.7%. The inhibition at 10 µM in the assay on BaF3 [2] came out at 76.3%. In assay [3], this compound gave a pIC50 of 6.51. Also, in assay [4], the inhibition was found to be 80.9%. Besides, in the assay on BaF3 [5], the inhibition at 1 µM was -5.8%.
As for `O=C(Nc1ccc(Oc2ncnc3sc4c(c23)CCCCC4)c(F)c1)c1cccn(-c2ccc(F)cc2)c1=O`, the pIC50 in assay [3] was less than 5.00. For the same compound, in assay [4], the inhibition is 23.4%.
On to `O=C(Nc1ccc(Oc2ncnc3scc(-c4ccc(F)cc4)c23)c(F)c1)c1cccn(-c2ccc(F)cc2)c1=O`, for which the inhibition at 0.1 µM with BaF3 [1] is 12.9%. Further, in the assay on BaF3 [2], the inhibition at 10 µM was 92.2%. Besides, in assay [3], the pIC50 was 7.17. For the same compound, in assay [4], the inhibition stood at 71.9%. Moreover, the inhibition at 1 µM with BaF3 [5] amounted to 30.8%.
As to `O=C(Nc1ccc(Oc2ncnc3sc4c(c23)CCC4)c(F)c1)c1cccn(-c2ccc(F)cc2)c1=O`, the pIC50 in assay [3] was less than 5.00. Besides, the inhibition in assay [4] was 12.3%.
Regarding `O=C(Nc1ccc(Oc2ncnc3sccc23)c(F)c1)c1cccn(-c2ccc(F)cc2)c1=O`, in the assay with BaF3 [1], the inhibition at 0.1 µM was -12.8%. The inhibition at 10 µM in the assay on BaF3 [2] was 5.3%. The compound further had a pIC50 in assay [3] of less than 5.00. Moreover, the inhibition in assay [4] is 14.3%. Besides, the inhibition at 1 µM in the assay on BaF3 [5] was -6.5%.
For `Cc1ccc(-c2csc3ncnc(Oc4ccc(NC(=O)c5cccn(-c6ccc(F)cc6)c5=O)cc4F)c23)s1`, in that order: -2.3%, 95%, 7.38, 85.5% and 60.6%.
In the case of `O=C(Nc1ccc(Oc2ncnc3scc(-c4ccc5ccccc5c4)c23)c(F)c1)c1cccn(-c2ccc(F)cc2)c1=O`, the inhibition is 92.1% in assay [4] and less than 50% in assay [6].
With `COc1ccc(-c2csc3ncnc(Oc4ccc(NC(=O)c5cccn(-c6ccc(F)cc6)c5=O)cc4F)c23)cc1`, the inhibition at 0.1 µM with BaF3 [1] was -10.1%. The inhibition at 10 µM in the assay on BaF3 [2] amounted to 94.3%. The same compound showed a pIC50 in assay [3] of 7.33. The inhibition in assay [4] turned out to be 90%. In addition, in the assay on BaF3 [5], the inhibition at 1 µM is 91.1%.
In turn, `COc1nc(Oc2ccc(NC(=O)c3cccn(-c4ccc(F)cc4)c3=O)cc2F)c2c(-c3ccccc3)coc2n1` gave a negative logarithm of the IC50 (pIC50) in assay [3] of less than 5.00. In addition, in assay [4], the inhibition was 31.7%.
For `COc1ccc(-c2csc3ncnc(Oc4ccc(NC(=O)c5cccn(-c6ccc(F)cc6)c5=O)cc4F)c23)cc1OC`, in that order: 6.91 and 99.9%.
In the case of `Cc1nc(Oc2ccc(NC(=O)c3cccn(-c4ccc(F)cc4)c3=O)cc2F)c2c3c(sc2n1)CCCC3`, the pIC50 in assay [3] is less than 5.00. In assay [4], the inhibition turned out to be 31.2%.
For `O=C(Nc1ccc(Oc2ncnc3scc(-c4ccc(C(F)(F)F)cc4)c23)c(F)c1)c1cccn(-c2ccc(F)cc2)c1=O`, in that order: 6.72 and 83.8%.
For `Cc1coc2ncnc(Oc3ccc(NC(=O)c4cccn(-c5ccc(F)cc5)c4=O)cc3F)c12`, in that order: less than 5.00 and 16.5%.
For `O=C(Nc1ccc(Oc2ncnc3sc(-c4ccccc4)cc23)c(F)c1)c1cccn(-c2ccc(F)cc2)c1=O`, in that order: less than 5.00 and 10.6%.
Turning to `O=C(Nc1ccc(Oc2ncnc3occ(-c4cccs4)c23)c(F)c1)c1cccn(-c2ccc(F)cc2)c1=O`, the inhibition at 0.1 µM in the assay with BaF3 [1] is -12.1%. Also, in the assay on BaF3 [2], the inhibition at 10 µM was -5.4%. This compound also gave a pIC50 in assay [3] of less than 5.00. In assay [4], the inhibition is 46.6%. In addition, the inhibition at 1 µM in the assay on BaF3 [5] is -9.3%.
For `CSc1nc(Oc2ccc(NC(=O)c3cccn(-c4ccc(F)cc4)c3=O)cc2F)c2c(-c3ccccc3)coc2n1`, in that order: 10.3%, 14.9%, less than 5.00, 33.4% and 2%.
For `[N-]=[N+]=Nc1nc(Oc2ccc(NC(=O)c3cccn(-c4ccc(F)cc4)c3=O)cc2F)c2c(-c3ccccc3)coc2n1`, the pIC50 in assay [3] was less than 5.00. Besides, the inhibition in assay [4] worked out at 18.5%.
With `O=C(Nc1ccc(Oc2ncnc3scc(-c4ccc(-c5ccccc5)cc4)c23)c(F)c1)c1cccn(-c2ccc(F)cc2)c1=O`, the inhibition in assay [4] is 80.4%; in assay [6], less than 50%.
Turning to `CS(=O)(=O)c1nc(Oc2ccc(NC(=O)c3cccn(-c4ccc(F)cc4)c3=O)cc2F)c2c(-c3ccccc3)coc2n1`, the pIC50 in assay [3] is less than 5.00. Also, the inhibition in assay [4] is 36.7%.
In the case of `O=C(Nc1ccc(Oc2ncnc3occ(-c4ccccc4)c23)c(F)c1)c1cccn(-c2ccc(F)cc2)c1=O`, the inhibition at 0.1 µM with BaF3 [1] is -6.9%. The inhibition at 10 µM in the assay on BaF3 [2] was 93.7%. Further, the pIC50 in assay [3] was 7.16. For the same compound, the inhibition in assay [4] came out at 84.9%. For the same compound, in the assay on BaF3 [5], the inhibition at 1 µM was found to be 14.6%.
For `O=C(Nc1ccc(Oc2ncnc3scc(-c4ccc(F)c(F)c4)c23)c(F)c1)c1cccn(-c2ccc(F)cc2)c1=O` the same measures were -1.1%, 89.7%, 7.18, 88.4% and 13.9%.
For `Cc1nc(Oc2ccc(NC(=O)c3cccn(-c4ccc(F)cc4)c3=O)cc2F)c2c(-c3cccs3)coc2n1` the same measures were 0.6%, -9.7%, less than 5.00, 24.3% and -2.8%.
As for `CNc1nc(Oc2ccc(NC(=O)c3cccn(-c4ccc(F)cc4)c3=O)cc2F)c2c(-c3ccccc3)coc2n1`, the figures for the inhibition in assay [4] and in assay [6] were 78.2% and less than 50%, respectively.
